Columns and labels:
[1] = test system: Middle East respiratory syndrome-related coronavirus; assay: Antiviral activity against MERS-CoV KOR/KNIH/002_05_2015 infected in African green monkey Vero cells expressing viral spike protein by immunofluorescence assay; type: functional, organism-based; conditions: KOR/KNIH/002_05_2015, Vero
Vero = assay: (§1) Cytotoxicity against African green monkey Vero cells assessed as reduction in cell viability; type: cell-based; conditions: chlorocebus sabaeus, vero
[2] = Metabolic stability in human microsomes assessed as parent compound remaining measured after 30 mins; type: ADME, Microsome; conditions: read-out: Stability
[3] = Metabolic stability in rat microsomes assessed as parent compound remaining measured after 30 mins; type: ADME, Microsome; conditions: read-out: Stability
[4] = Metabolic stability in mouse microsomes assessed as parent compound remaining measured after 30 mins; type: ADME, Microsome; conditions: read-out: Stability
[5] = molecular target: Voltage-gated inwardly rectifying potassium channel KCNH2 (Homo sapiens, UniProt Q12809); assay: Binding affinity to human ERG
HFL1 = assay: Cytotoxicity against human HFL1 cells assessed as reduction in cell viability; type: cell-based
L929 = assay: Cytotoxicity against mouse L929 cells assessed as reduction in cell viability; type: cell-based
NIH3T3 = assay: Cytotoxicity against mouse NIH/3T3 cells assessed as reduction in cell viability; type: cell-based
CHO-K1 = assay: Cytotoxicity against CHOK1 cells assessed as reduction in cell viability; type: cell-based; conditions: Cricetulus griseus
[6] = Cmax in rat at 5 mg/kg, po; type: ADME, organism-based; set-up: dose 5 mg/kg, route oral; conditions: in vivo
In short: (§2)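 Rats given single doses, 2 mg/kg intravenously or 5 mg/kg orally, with three animals per route (n = 3). Each parameter is taken from three determinations.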

[7] = Half life in rat at 2 mg/kg, iv; type: ADME, organism-based; conditions: in vivo
[8] = AUC (0 to 24 hrs) in rat at 2 mg/kg, iv; type: ADME, organism-based; set-up: time < 24 hr, dose 2 mg/kg, route intravenous; conditions: in vivo; in short: as §2
[9] = AUC (0 to infinity) in rat at 2 mg/kg, iv; type: ADME, organism-based; set-up: dose 2 mg/kg, route intravenous, time infinity; conditions: in vivo; in short: as §2
[10] = Clearance in rat at 2 mg/kg, iv; type: ADME, organism-based; conditions: in vivo; in short: as §2
[11] = Oral bioavailability in rat at 5 mg/kg; type: ADME, organism-based; conditions: in vivo
In short: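 Rats dosed at 5 mg/kg p.o., with comparison i.v. dosing at 2 mg/kg; n = 3 per route, three determinations.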

[12] = as §1; type: cell-based; conditions: chlorocebus sabaeus, Vero cells

Sequence of Voltage-gated inwardly rectifying potassium channel KCNH2 (Q12809 whole entry): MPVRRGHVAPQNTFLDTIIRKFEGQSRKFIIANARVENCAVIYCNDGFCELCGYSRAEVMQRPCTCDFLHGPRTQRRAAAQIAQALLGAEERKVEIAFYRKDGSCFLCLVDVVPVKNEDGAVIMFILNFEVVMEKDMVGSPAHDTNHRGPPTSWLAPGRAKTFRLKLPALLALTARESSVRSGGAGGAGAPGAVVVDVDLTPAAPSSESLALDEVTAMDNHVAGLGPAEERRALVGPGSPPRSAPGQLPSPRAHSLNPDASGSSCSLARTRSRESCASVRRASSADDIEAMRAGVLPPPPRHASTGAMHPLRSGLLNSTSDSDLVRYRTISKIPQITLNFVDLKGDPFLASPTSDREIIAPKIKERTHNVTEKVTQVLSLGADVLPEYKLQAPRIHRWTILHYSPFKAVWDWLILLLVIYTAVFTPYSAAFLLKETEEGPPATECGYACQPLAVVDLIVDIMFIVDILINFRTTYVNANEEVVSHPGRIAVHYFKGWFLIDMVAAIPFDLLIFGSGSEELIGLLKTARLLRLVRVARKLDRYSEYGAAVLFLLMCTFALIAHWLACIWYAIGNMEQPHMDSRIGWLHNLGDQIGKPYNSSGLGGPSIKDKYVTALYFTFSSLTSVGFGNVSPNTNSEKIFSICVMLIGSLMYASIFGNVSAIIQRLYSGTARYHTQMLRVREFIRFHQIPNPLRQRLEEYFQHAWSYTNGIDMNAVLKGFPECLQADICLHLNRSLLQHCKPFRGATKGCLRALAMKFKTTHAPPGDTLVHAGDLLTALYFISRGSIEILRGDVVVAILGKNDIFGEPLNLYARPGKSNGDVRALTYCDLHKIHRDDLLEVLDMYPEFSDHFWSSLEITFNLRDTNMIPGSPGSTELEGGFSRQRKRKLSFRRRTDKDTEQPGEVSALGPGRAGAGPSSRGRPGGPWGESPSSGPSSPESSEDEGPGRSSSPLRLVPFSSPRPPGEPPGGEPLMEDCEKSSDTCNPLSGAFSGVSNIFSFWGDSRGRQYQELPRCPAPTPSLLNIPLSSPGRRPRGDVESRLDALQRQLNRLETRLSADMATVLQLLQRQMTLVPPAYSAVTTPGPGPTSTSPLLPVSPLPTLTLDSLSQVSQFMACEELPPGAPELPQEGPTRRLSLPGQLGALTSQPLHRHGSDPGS

SMILES | IC50 [1] [µM] | CC50 (Vero) [µM] | also measured
CC(=O)c1c(Nc2ccc(F)cc2F)[nH]c2c(F)cc(F)cc2c1=O | 1.06 | > 25 | 
CC(C)C(=O)c1c(Nc2ccc(F)cc2F)[nH]c2c(F)cc(F)cc2c1=O | 0.79 | > 25 | 
CC(C)C(=O)c1c(Nc2ccc(F)cc2F)[nH]c2c(C(F)(F)F)cc(Cl)cc2c1=O | 0.13 | 7.3 | 
CC(=O)c1c(OCc2ccc(Cl)c(Cl)c2)[nH]c2c(F)cc(F)cc2c1=O | 7.8 | > 25 | 
CC(C)C(=O)c1c(Nc2ccc(F)c(F)c2F)[nH]c2c(F)cc(F)cc2c1=O | 0.086 | > 25 | remaining at 0.5 h [2]: 52%; remaining at 0.5 h [3]: 44%; remaining at 0.5 h [4]: 35%; IC50 [5]: 6.9 µM; IC50 (HFL1): 15.6 µM; IC50 (L929): 15.8 µM; IC50 (NIH3T3): 65.6 µM; IC50 (CHO-K1): 6.9 µM; Cmax [6]: 2320 ng/mL; half-life [7]: 4.6 h; AUC [8]: 28300 ng·h/mL; AUC(0-inf) [9]: 28900 ng·h/mL; clearance [10]: 1.17 mL/min/kg; F [11]: 56%
CC(C)C(=O)c1c(Nc2ccc(F)c(F)c2F)[nH]c2c(Cl)ccc(Cl)c2c1=O | 0.166 | 10.9 | 
CC(=O)c1c(Nc2ccc(F)cc2F)[nH]c2c([N+](=O)[O-])cc(Cl)cc2c1=O | 1.16 | > 25 | 
COc1cccc(Nc2[nH]c3c(F)cc(F)cc3c(=O)c2C(C)=O)c1 | > 25 | > 25 | 
CC(=O)c1c(Nc2ccc(Cl)cc2)[nH]c2c(F)cc(F)cc2c1=O | 1.44 | > 25 | 
CC(=O)c1c(Nc2ccc(F)cc2F)[nH]c2c(F)cc(Cl)cc2c1=O | 0.98 | > 25 | 
CCCCNc1[nH]c2c(F)cc(F)cc2c(=O)c1C(C)=O | > 25 | > 25 | 
CC(C)C(=O)c1c(Nc2ccc(F)cc2F)[nH]c2c(Cl)cc(Cl)c(Cl)c2c1=O | 0.129 |  | CC50 [12]: > 25 µM
CC(=O)c1c(NCc2ccc(F)cc2F)[nH]c2c(F)cc(F)cc2c1=O | 5.9 | > 25 | 
CC(=O)c1c(Nc2ccc(F)cc2F)[nH]c2c(Cl)cc(Cl)c(Cl)c2c1=O | 0.29 | > 25 | 
CC(=O)c1c(NC(C)C)[nH]c2c(C)cc(C)cc2c1=O | > 25 |  | 
CC(=O)c1c(N2CCCCC2)[nH]c2c(F)cc(F)cc2c1=O | > 25 | > 25 | 
COc1ccc(Nc2[nH]c3c(F)cc(F)cc3c(=O)c2C(C)=O)cc1 | > 25 | > 25 | 
CC(=O)c1c(Nc2ccc(F)cc2F)[nH]c2c(C(F)(F)F)cc(Cl)cc2c1=O | 0.15 | 7.3 | 
CC(=O)c1c(Nc2ccc(Br)cc2)[nH]c2c(F)cc(F)cc2c1=O | 1.13 | > 25 | 
CC(=O)c1c(NC(C)C)[nH]c2c(C(F)(F)F)cc(Cl)cc2c1=O | 0.77 | > 25 | 
CC(C)C(=O)c1c(Nc2ccc(F)c(F)c2F)[nH]c2c(Cl)cc(Cl)c(Cl)c2c1=O | 0.1 | 6.4 | 
CC(=O)c1c(NC(C)C)[nH]c2c(C(C)C)cccc2c1=O | > 25 |  | 
CC(=O)c1c(Nc2ccc(F)c(F)c2F)[nH]c2c(F)cc(F)cc2c1=O | 0.53 | > 25 | 
CC(C)Nc1[nH]c2c(C(F)(F)F)cc(Cl)cc2c(=O)c1C(=O)c1ccccc1 | > 25 |  | 
CC(=O)c1c(N2CCOCC2)[nH]c2c(F)cc(F)cc2c1=O | > 25 | > 25 | 
COc1ccc(CNc2[nH]c3c(F)cc(F)cc3c(=O)c2C(C)=O)cc1 | > 25 | > 25 | 
CC(=O)c1c(NCc2ccc(F)cc2)[nH]c2c(F)cc(F)cc2c1=O | 17.6 | > 25 | 

Source: ChEMBL document CHEMBL4311996 (Bioorg Med Chem Lett, 2019)
